Experiment [1] concerns CCRF-CEM. Briefly: Inhibitory activity was tested against CEM cells. It is filed as functional, cell-based. Particulars: Homo sapiens.
Experiment [2] concerns CCRF-CEM. Kind of experiment: Average potency against CEM cells. In kind it is functional, Homo sapiens.
The test system of experiment [3] is Tumor Cell line. Briefly: Tested against human tumor cell lines, mean graph mid point values(MG MID) are determined. It is filed as functional. The gist of the method:
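Panel of about 55 human tumor cell lines from nine cancer types: leukemia, melanoma, non-small-cell lung, colon, CNS, ovarian, renal, prostate and breast. Compounds were tested from 10⁻⁴ to 10⁻⁸ M, and the 50% growth-inhibitory concentration was found for each line.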

The test system of experiment [4] is L1210. Kind of experiment: Average potency against L1210 cells. In kind it is functional, Mus musculus.
The subject of experiment [5] is MOLT-4. Kind of experiment: Average potency against Molt4/C8cells. It is filed as functional, Homo sapiens.
Experiment [6] relates to MOLT-4. Briefly: Inhibitory activity was tested against Molt4/C8 cells. It is filed as functional, cell-based. Particulars: Homo sapiens.
In experiment [7] the test system is P388. Kind of experiment: Average potency against P388 cells. In kind it is functional, Mus musculus.
Experiment [8] has as its system P388. Briefly: Inhibitory activity was tested against P388 cells. It is filed as functional, cell-based. Particulars: Mus musculus.
In experiment [9] the test system is L1210. Briefly: Inhibitory activity was tested against L1210 cells. In kind it is functional, cell-based. Particulars: Mus musculus.
Experiment [10] concerns Jurkat. Briefly: (§1) IC80 concentrations of the compounds were used in determining the inhibition of RNA synthesis using Jurkat T cells. In kind it is functional, Homo sapiens.
Experiment [11] has as its system Jurkat. Briefly: (§2) IC80 concentrations of the compounds were used in determining the inhibition of protein synthesis using Jurkat T cells. In kind it is functional, Homo sapiens.
For experiment [12], the system named is Jurkat. Briefly: (§3) Inhibitory concentration against Human Jurkat T cells. It is filed as functional, cell-based.
Experiment [13] deals with Jurkat. The experiment is described as §3. It is filed as functional.
In experiment [14] the test system is Tumor Cell line. The description is as §3. It is filed as functional, cell-based. The gist of the method:
(§4)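 Human Jurkat T cells were exposed to compounds for 48 h. Viability was scored by nigrosin dye exclusion in place of trypan blue. IC50 and IC80 were derived from these counts.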

For experiment [15], the system named is Tumor Cell line. The description is as §3. In kind it is functional. An outline of the steps: as §4
In experiment [16] the test system is Tumor Cell line. The description is as §1. It is filed as functional, Homo sapiens.
Experiment [17] concerns Tumor Cell line. The description is as §2. In kind it is functional, Homo sapiens.

Starred links: 1 amine or outer side, 2 acyl side, 3 side chain; linkers in the order of their positions; H or OH if unused. Positions of bridges follow the written chain, without caps; N, C: chain ends. Non-standard residues stand in square brackets, D forms with d. Residues, ends and D or L forms follow the SMILES beside them. Chains are numbered I, II in the order given. Actinocin(1to9) = Cc1c2oc3c(C)ccc(C(=O)[*:2])c3nc-2c(C(=O)[*:1])c(N)c1=O; NMeV = CN[C@H](C(=O)O)C(C)C; Sar = CNCC(=O)O

What is called IC50 is the point on the concentration scale where inhibition reaches its midpoint. A higher IC50 goes with weaker potency. Usually Inhibition stands for the relative decrease from the control value, in per cent. A higher Inhibition goes with a strong effect. The IC80 is the point of the concentration-response curve where the effect stands at 80%.

Turning to `O=C1CCCCC/C1=C\c1cccc(F)c1`, the IC50 in the experiment with CCRF-CEM [1] was 224 µM; in the experiment with MOLT-4 [6], 482 µM; in the experiment with P388 [8] it was > 50 µM; in the experiment on L1210 [9] it was 382 µM. The AP with CCRF-CEM [2] is 136 µM; in the experiment on L1210 [4] it was 227 µM; in the experiment with MOLT-4 [5], 186 µM; with P388 [7] it was 34.5 µM. In addition, in the experiment with Tumor Cell line [3], the “MG MID” value is 67.6 µM.
In the case of `O=C1/C(=C/c2cccc([N+](=O)[O-])c2)CCCc2ccccc21`, the IC50 in the experiment with CCRF-CEM [1] came out at 7.72 µM; with MOLT-4 [6], 8.82 µM; in the experiment with P388 [8], 15.8 µM; in the experiment on L1210 [9], 48.8 µM. Moreover, the AP in the experiment with CCRF-CEM [2] came out at 47 µM; in the experiment on L1210 [4], 85.2 µM; in the experiment with MOLT-4 [5], 66 µM; with P388 [7], 11.2 µM. Also, the “MG MID” value in the experiment on Tumor Cell line [3] was 10.2 µM.
Consider `Cc1ccc(/C=C2\CCCc3ccccc3C2=O)cc1`, for which the IC50 in the experiment on CCRF-CEM [1] stood at 11.4 µM; with Jurkat [12], 14.6 µM; in the experiment with MOLT-4 [6], 21.3 µM; in the experiment with P388 [8], 11.8 µM; with L1210 [9] it was 25 µM. The AP was determined as 47 µM in the experiment on CCRF-CEM [2], 85.2 µM in the experiment on L1210 [4], 66 µM with MOLT-4 [5] and 11.2 µM in the experiment on P388 [7]. Further, the Inhibition was 84.2% in the experiment with Jurkat [10] and 46.3% in the experiment with Jurkat [11]. Moreover, the “MG MID” value with Tumor Cell line [3] turned out to be 11.2 µM. This compound displayed an IC80 with Jurkat [13] of 23.3 µM.
Take `COc1ccc(/C=C2\CCCc3ccccc3C2=O)cc1`: the IC50 stood at 0.35 µM with CCRF-CEM [1]; 3.5 µM in the experiment with Tumor Cell line [14]; 0.47 µM in the experiment on MOLT-4 [6]; 1.6 µM with P388 [8]; 0.34 µM in the experiment with L1210 [9]. Also, the AP with CCRF-CEM [2] was found to be 47 µM; with L1210 [4], 85.2 µM; in the experiment on MOLT-4 [5] it was 66 µM; in the experiment on P388 [7] it was 11.2 µM. In addition, in the experiment with Tumor Cell line [15], it took 5.6 µM to reach the 80% level (IC80). For the same compound, the Inhibition in the experiment on Tumor Cell line [16] is on record as 92.3%; in the experiment with Tumor Cell line [17], 19.5%. The “MG MID” value in the experiment with Tumor Cell line [3] came out at 0.269 µM.
Take `O=C1/C(=C/c2cccc(Cl)c2)CCCc2ccccc21`: the IC50 is 9.44 µM in the experiment on CCRF-CEM [1], 23.8 µM in the experiment on MOLT-4 [6], 8.2 µM in the experiment on P388 [8] and 52.3 µM with L1210 [9]. The AP came out at 47 µM with CCRF-CEM [2], 85.2 µM in the experiment on L1210 [4], 66 µM in the experiment on MOLT-4 [5] and 11.2 µM in the experiment with P388 [7]. The “MG MID” value in the experiment on Tumor Cell line [3] is 16.6 µM.
In the case of `N[C@@H](Cc1ccc(N(CCCl)CCCl)cc1)C(=O)O`, the Inhibition with Jurkat [10] was found to be 85.1%; in the experiment with Jurkat [11] it was 30.5%. Further, the “MG MID” value in the experiment on Tumor Cell line [3] was found to be 25.7 µM. Moreover, in the experiment on Jurkat [12], inhibition was half-maximal at 2.2 µM (IC50). Also, it took 3.52 µM to reach the 80% level in the experiment on Jurkat [13] (IC80).
`C[C@@H]1C[C@@H]([C@H](O)CC2CC(=O)NC(=O)C2)C(=O)[C@@H](C)C1` [CYCLOHEXIMIDE]: the Inhibition in the experiment with Jurkat [10] worked out at 93.3%; in the experiment with Jurkat [11], 71.9%. Also, the IC50 in the experiment on Jurkat [12] amounted to 0.93 µM. In addition, the IC80 in the experiment on Jurkat [13] worked out at 1.54 µM.
As for `Cc1c2oc3c(C)ccc(C(=O)N[C@@H]4C(=O)N[C@H](C(C)C)C(=O)N5CCC[C@H]5C(=O)N(C)CC(=O)N(C)[C@@H](C(C)C)C(=O)O[C@@H]4C)c3nc-2c(C(=O)N[C@@H]2C(=O)N[C@H](C(C)C)C(=O)N3CCC[C@H]3C(=O)N(C)CC(=O)N(C)[C@@H](C(C)C)C(=O)O[C@@H]2C)c(N)c1=O` [DACTINOMYCIN] (I: T[dV]P[Sar][NMeV] / II: T[dV]P[Sar][NMeV]; ester I:1-I:C, II:1-II:C; linker I:N-II:N via Actinocin(1to9)), the Inhibition is 63.2% with Jurkat [10] and 51.8% in the experiment on Jurkat [11]. The same compound showed an IC50 in the experiment with Jurkat [12] of 0.0045 µM. Moreover, the 80% effect level in the experiment with Jurkat [13] (IC80) was put at 0.0072 µM.

(Values after ChEMBL document CHEMBL1132632, “Conformational and quantitative structure-activity relationship study of cytotoxic 2-arylidenebenzocycloalkanones” (J Med Chem, 1999).)
